High-throughput results deposited in PubChem BioAssay by The Scripps Research Institute Molecular Screening Center.
This is a sample that favours compounds with a hit; in the whole collection about 1.8% have one here.
CHRM4 PAM: CHRM4 positive allosteric modulation. P08173. actives 0.4% (n = 360,000). activation, % at 3 µM. CHO-K1 hM4/Gqi5, Fluo-8 calcium fluorescence, ACh EC20; 0% = ACh EC20, 100% = maximal ACh;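 active = activation above its plate's cutoff, the mean activation of sample wells plus 3 SD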
Target sequence (P08173 whole entry, looked up): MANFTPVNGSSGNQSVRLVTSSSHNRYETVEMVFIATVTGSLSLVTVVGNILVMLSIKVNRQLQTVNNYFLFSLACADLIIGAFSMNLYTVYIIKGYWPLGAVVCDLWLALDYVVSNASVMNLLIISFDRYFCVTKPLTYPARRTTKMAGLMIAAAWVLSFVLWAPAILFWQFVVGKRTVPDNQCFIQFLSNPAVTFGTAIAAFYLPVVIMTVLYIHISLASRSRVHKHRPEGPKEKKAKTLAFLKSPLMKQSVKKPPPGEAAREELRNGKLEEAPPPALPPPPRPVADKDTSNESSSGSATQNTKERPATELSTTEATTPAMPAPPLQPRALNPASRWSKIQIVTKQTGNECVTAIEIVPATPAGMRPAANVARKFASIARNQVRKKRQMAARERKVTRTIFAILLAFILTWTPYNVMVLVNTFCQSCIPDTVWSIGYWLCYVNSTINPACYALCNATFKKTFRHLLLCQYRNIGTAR
M5 antag: antagonists of human muscarinic M5 receptor (CHRM5); P08912; CHO-hM5 cells, Fluo-8 calcium fluorescence, ACh EC80; inhibition, % at 3 µM; actives 0.59% (n = 360,000); AID 624040;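 active = inhibition above a per-plate cutoff, the mean of that plate's test compounds plus 3 SD, cut at about 27% in these data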
M5 PAM: CHRM5 positive allosteric modulation; actives 0.3% (n = 360,000); activation, % at 3 µM; CHO-K1 hM5, Fluo-8 calcium, ACh EC20 PAM; 0% = ACh EC20, 100% = ACh EC100;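 active = activation above the run cutoff, the mean activation of all test compounds plus 3 SD, cut at about 18% in these data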
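Test system: CHO-K1 hM5 cells / Doses: single-point, 3 µM nominal / Times: Post-acetylcholine fluorescence recording 140 s / Technique: Fluo-8 calcium fluorescence / Measure: Max/basal fluorescence ratio as % of EC20–EC100 ACh window / Benchmarks: low control EC20 acetylcholine (0%), high control EC100 acetylcholine (100%) / Replicates: one well per compound, no replicates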
M4 antag: CHRM4 antagonism in calcium assay; P08173; AID 624125; CHO-hM4 cells, ACh EC80, Fluo-8 calcium fluorescence; inhibition, % at 3 µM; actives 0.73% (n = 360,000);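 active = inhibition above its plate's cutoff, the mean inhibition of sample wells plus 3 SD, cut at about 27% in these data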
M5 ag: CHRM5 agonism in calcium assay; P08912; CHO-K1 hM5 cells, Fluo-8 calcium fluorescence; 0% DMSO wells, 100% maximal acetylcholine response; activation, % at 3 µM; actives 0.19% (n = 360,000);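 active = activation above the run's mean over test compounds plus 3 SD, cut at about 23% in these data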;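 note: signal is peak over basal fluorescence ratio across the kinetic read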
M4 ag: agonists of human muscarinic M4 receptor (CHRM4). P08173. CHO-K1 hM4/Gqi5, Fluo-8 calcium fluorescence; vehicle 0%, full acetylcholine response 100%. activation, % at 3 µM. actives 0.14% (n = 360,000);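 active = activation above the run mean over all test wells plus 3 SD, cut at about 32% in these data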;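 note: peak over basal fluorescence ratio per well then scaled between controls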
A number is an active result; . = inactive.

SMILES | CHRM4 PAM | M5 antag | M5 PAM | M4 antag | M5 ag | M4 ag
CCC1CCCCN1CCCNC(=O)CSc1nc2nc(C)c(Cc3ccc(C)cc3)c(C)n2n1 (stereo unspecified) | . | . | . | 26 | . | .
Cc1nc2ccccc2n1CC(=O)c1ccc(O)c(O)c1 | . | . | . | . | . | .
CC1Cc2ccccc2N1C(=O)Cn1cnc2c1c(=O)n(C)c(=O)n2C (stereo unspecified) | . | . | . | . | . | .
CCc1c(-c2ccc(Cl)cc2)ncn1Cc1cccc(-c2ccccc2)c1 | . | . | . | . | . | .
CCCn1c(SCC(=O)Nc2ccc(OCC)cc2)nnc1C(C)C | . | . | 19 | . | . | .
CCSc1nnc(NC(=O)NC(CC)(C(F)(F)F)C(F)(F)F)s1 | . | 31 | . | . | . | .
CSc1cccc(NC(=S)N(CCN(C)C)C(C)c2ccccn2)c1 (stereo unspecified) | . | . | . | 33 | . | .
Cc1ccc(NC(=S)NC(=O)c2ccc(-c3ccc(Cl)cc3)o2)c(O)c1 | . | . | . | . | . | .
CCC(C)(C(=O)Nc1ccc(OC)cc1)N(C)C(=O)Cn1nnnc1N (stereo unspecified) | . | . | 19 | . | . | .
CC1CN(CC(=O)Nc2ccc(S(N)(=O)=O)cc2)CC(C)O1 (stereo unspecified) | . | . | . | . | . | .
Cc1cc([N+](=O)[O-])ccc1NC(=O)C(C)NC1CCCCC1 (stereo unspecified) | . | . | . | . | . | .
COc1ccc(/C=C2/SC(=O)N(CC(=O)NCCC(C)C)C2=O)cc1OC | . | . | . | . | . | .
CNCC/C=C1/c2ccccc2CSc2ccccc21 | . | 80.8 | . | 42.8 | . | .
c1ccc(Nc2nc(-c3ccccn3)cs2)cc1 | . | . | . | . | . | .
CCSC1OC(C(COC(C)=O)OC(C)=O)C(OC(C)=O)C1NC(C)=S (stereo unspecified) | . | . | . | . | . | .
O=C(NCc1cccnc1)c1ccc(S(=O)(=O)N2CCCCC2)cc1 | . | . | . | . | . | .
CCCCNC(=S)Nc1ccc(C(F)(F)F)cc1 | . | 34 | . | . | . | .
COc1cc(/C=C2/SC(=S)N(Cc3ccccc3)C2=O)ccc1O | . | . | . | . | 23.3 | .
CCN(CC)CCOC(=O)C1(C2CCCCC2)CCCCC1 | . | 98.9 | . | 98.5 | . | .
OCCN(CC#CC(O)(c1ccccc1)c1cccc(F)c1)CCO (stereo unspecified) | . | . | . | . | . | .
O=S(=O)(NNc1ccc(F)cc1F)c1cccc(Cl)c1 | . | . | . | 67 | . | .
CCNC(=O)C1(C)CCN1CCC(=O)c1ccc(C)cc1 (stereo unspecified) | . | . | . | . | . | .
CN1CCN(c2ccc([N+](=O)[O-])cc2C(=O)c2ccc(Br)cc2)CC1 | . | 37 | . | . | . | .
COc1cccc2cc(C(=O)NCc3ccccn3)c(=O)oc12 | 22 | . | . | . | . | .
Cc1ccc(-c2csc(NC(=O)c3cc([N+](=O)[O-])ccc3N3CCOCC3)n2)cc1 | . | . | . | . | . | .
SMILES | CHRM4 PAM | M5 antag | M5 PAM | M4 antag | M5 ag | M4 ag
O=c1c(O)c(-c2ccc(O)c(O)c2)oc2cc(O)cc(O)c12 | . | . | 21 | . | . | .
CC1CCCN(C(=O)CCNS(=O)(=O)c2ccc3c(c2)c(=O)n(C)c(=O)n3C)C1 (stereo unspecified) | 15 | . | . | . | . | .
CC(C)(CC(=O)N1CCN(c2ccc(Cl)cc2)CC1)CC1=NS(=O)(=O)c2ccccc2N1 | . | 28 | . | 26 | . | .
O=C(COc1ccccc1N1C(=O)C2C3C=CC(C3)C2C1=O)c1ccccc1 (stereo unspecified) | . | . | . | . | . | .
O=S(=O)(c1cccc2nsnc12)N1CCCC1 | . | . | . | . | . | .
O=C(CN1CCN(c2ccccn2)CC1)N1c2ccccc2Sc2ccc(C(F)(F)F)cc21 | . | . | . | . | . | .
